Source: PubChem BioAssay
Only some compounds are listed: those with a hit (about 2.1% of all), similar ones and a draw of the others.
MT1-MMP txn act – activates MT1-MMP transcription; HT1080 MT1-MMP promoter luciferase reporter, luminescence, overnight; active compounds read high; activation factor at 10 µM; 86,000 compounds, 0.16% hits; AID 750;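 active = activation factor of at least 2 for MT1-MMP transcription at 10 µM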
Mac1 fbg enh – enhancers of human CD11b/CD18 binding to fibrinogen | P05107+P11215 | K562 CD11b/CD18 adhesion to fibrinogen, ATPlite luminescence | activation, % at 10 µM | 93,000 compounds, 0.07% hits | AID 1499;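 active = 10 µM primary screen giving 50% or more activity, confirmed by 40% or more on retest at that dose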
Target sequence (P05107 whole entry, looked up, other chains not shown): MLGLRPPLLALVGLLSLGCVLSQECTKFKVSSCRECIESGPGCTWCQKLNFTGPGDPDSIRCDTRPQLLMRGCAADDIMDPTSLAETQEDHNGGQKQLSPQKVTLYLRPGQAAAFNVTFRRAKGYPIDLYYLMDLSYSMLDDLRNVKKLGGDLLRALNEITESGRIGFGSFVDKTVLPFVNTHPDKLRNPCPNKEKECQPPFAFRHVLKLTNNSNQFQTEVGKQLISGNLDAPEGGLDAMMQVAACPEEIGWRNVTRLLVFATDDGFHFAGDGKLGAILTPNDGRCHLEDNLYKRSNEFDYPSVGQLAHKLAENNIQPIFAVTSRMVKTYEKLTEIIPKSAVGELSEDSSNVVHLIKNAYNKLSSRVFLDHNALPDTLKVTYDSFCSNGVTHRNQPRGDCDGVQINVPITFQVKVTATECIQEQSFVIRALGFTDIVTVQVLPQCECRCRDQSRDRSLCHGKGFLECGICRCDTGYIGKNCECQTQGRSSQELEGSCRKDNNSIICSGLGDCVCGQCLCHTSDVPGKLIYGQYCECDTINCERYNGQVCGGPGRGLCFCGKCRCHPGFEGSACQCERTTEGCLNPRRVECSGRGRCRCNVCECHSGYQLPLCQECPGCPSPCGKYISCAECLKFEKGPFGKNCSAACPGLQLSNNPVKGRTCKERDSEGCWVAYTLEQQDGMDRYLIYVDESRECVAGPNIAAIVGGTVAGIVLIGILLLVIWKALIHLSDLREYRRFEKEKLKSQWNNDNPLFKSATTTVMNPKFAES
SF1 activator – activators of human nuclear receptor SF-1. 65,000 compounds, 1.9% hits. Q13285. CHO-K1 Gal4-SF-1 LBD luciferase reporter; % increase over DMSO SF-1-specific signal. activation, % at 10 µM;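 active = activation above the mean activation of all tested compounds plus 3 SD, cut at about 50% in these data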
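Test system: CHO-K1 cells with Gal4–hSF-1 LBD chimera plus Gal4-driven luciferase; Input: 4,000 cells/well; Compound: 10 µM only; Times: 20 h compound treatment, 37 °C; Measured by: steady-glow luciferase luminescence, read after 15 min reagent incubation; Measure: percent activation versus DMSO; Control set: DMSO and mock-transfected background; Replicates: one test per compound.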
RORA act – activates the human nuclear receptor RORA; P35398; CHO-K1 Gal4-RORA LBD luciferase reporter, luminescence; percent increase over mock-subtracted basal signal; activation, % at 10 µM; 65,000 compounds, 1.5% hits; AID 560;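 active = activation above the mean of all tested compounds plus 3 SD, cut at about 49% in these data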
CD11b adhes inh – inhibitors of human CD11b/CD18 binding to fibrinogen. P05107+P11215. K562 CD11b/CD18 adhesion to fibrinogen, ATPlite luminescence; Mn2+ added to activate the integrin. inhibition, % at 10 µM. 93,000 compounds, 0.54% hits. AID 1497;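 active = primary inhibition of 50% or more at 10 µM, then 40% or more on retest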
TNAP act mid DEA – activators of human TNAP at intermediate phosphate acceptor; P05186; purified TNAP, CDP-star luminescence, 100 mM DEA, 30 min; active compounds read high; scale: 0 levamisole-inhibited, 1 vehicle-only enzyme; activation factor at 20 µM; 64,000 tested, under 10 active;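 active = activation factor of at least 2 at 20 µM, relative to controls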
Large screens that a line does not name were inactive.

CCOC(=O)Cc1csc(NC(=O)c2cccs2)n1	none
COc1ccc(Br)cc1/C=N/NC(=O)c1nc(-c2ccccc2)n2c1CCCCC2	none (no result: MT1-MMP txn act, SF1 activator, RORA act, TNAP act mid DEA)
COc1ccc(-c2nc(C#N)c(NCC3CCCO3)o2)cc1OC (centres undefined)	RORA act 53
CC(=Nc1cccc(O)c1)c1sc2ccccc2c1O	SF1 activator 94
COC(=O)[C@@]1(Cc2ccc(OC)cc2)[C@H]2c3cc(C(=O)N4CCCC4)n(CCc4ccc(O)c(O)c4)c3C[C@H]2CN1C(=O)c1ccccc1	none (no result: Mac1 fbg enh, SF1 activator, RORA act, CD11b adhes inh, TNAP act mid DEA)
O=C(Nc1cnc2ccccc2c1)c1cccc(-n2cnnn2)c1	SF1 activator 56
CNc1oc(-c2ccc(OCc3ccccc3)cc2)nc1C#N	SF1 activator 58
O=C(Nc1cccc(F)c1)c1ccc2c(c1)OCO2	SF1 activator 62
COc1ccc(CNC(=O)CSc2nnc3c(Cl)cc(C(F)(F)F)cn23)cc1OC	none (no result: MT1-MMP txn act, SF1 activator, RORA act, TNAP act mid DEA)
CSc1nc(Oc2ccc3ccccc3c2)c2ccccc2n1	none (no result: MT1-MMP txn act, SF1 activator, RORA act, TNAP act mid DEA)
CCOC(=O)C1CCN(S(=O)(=O)c2ccc(-c3nc4ccccc4s3)s2)CC1	SF1 activator 68
CC(C)Oc1ccc(C2C(C(=O)c3ccco3)=C(O)C(=O)N2Cc2cccnc2)cc1 (centres undefined)	RORA act 70
CCc1cc(-c2n[nH]c(=S)n2-c2ccccc2C)cs1	none (no result: MT1-MMP txn act, SF1 activator, RORA act, TNAP act mid DEA)
C/C(=N\NS(=O)(=O)c1ccc(Cl)c([N+](=O)[O-])c1)c1cc2ccccc2o1	CD11b adhes inh 97 (no result: MT1-MMP txn act, SF1 activator, RORA act, TNAP act mid DEA)
Cc1ccc(C(=O)Nc2cnc3ccccc3c2)cc1	none (no result: MT1-MMP txn act, SF1 activator, RORA act, TNAP act mid DEA)
O=C1Cn2c(nc3ccccc32)N1c1cccc(C(F)(F)F)c1	none (no result: SF1 activator, RORA act, TNAP act mid DEA)
